Measurements reported in ChEMBL document CHEMBL5036309, “Orally Active Peptide Vector Allows Using Cannabis to Fight Pain While Avoiding Side Effects” (J Med Chem, 2021).
Active and inactive are the calls of the source. Square brackets hold non-standard residues; d marks the D form. Peptide text beside a SMILES is read from it.

Key:
HEK293T [1] = assay: Inhibition of human c-YFP fused CB1R/n-YFP fused 5HT2A receptor heterodimer formation expressed in HEK293 cells assessed as increase in pERK level preincubated for 15 mins followed by DOI stimulation for 7 mins by microplate reader method; format: cell-based; conditions: time 22.0 min
HEK293T [2] = assay: Inhibition of human c-YFP fused CB1R/n-YFP fused 5HT2A receptor heterodimer formation expressed in HEK293T cells assessed as decrease in forskolin induced cAMP level preincubated for 15 mins forskolin and WIN 55,212-2 stimulation and measured after 15 mins by HTRF assay; format: cell-based; conditions: time 30.0 min
HEK293T [3] = assay: Inhibition of human c-YFP fused CB1R/n-YFP fused 5HT2A receptor heterodimer formation expressed in HEK293T cells assessed as decrease in forskolin induced cAMP level preincubated for 15 mins forskolin and DOI stimulation and measured after 15 mins by HTRF assay; format: cell-based; conditions: time 30.0 min
HEK293T [4] = assay: Inhibition of human c-YFP fused CB1R/n-YFP fused 5HT2A receptor heterodimer formation expressed in HEK293T cells assessed as increase in pERK level preincubated for 15 mins followed by WIN 55,212-2 stimulation for 7 mins by microplate reader method; format: cell-based; conditions: time 22.0 min
HEK293T [5] = assay: Inhibition of human c-YFP fused CB1R/n-YFP fused 5HT2A receptor heterodimer formation transfected in human HEK293T cells at 4 uM incubated for 4 hrs by BIFC assay; format: cell-based
Procedure, shortened: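 HEK-293T cells were cotransfected 48 h with 5HT2AR-cYFP and CB1R-nYFP (4 μg cDNA each, polyethylenimine), then treated with 4 μM peptide or vehicle for 4 h at 37 °C. Reconstituted YFP Venus was read on 20 μg protein at 530 nm emission with 400 nm excitation, minus the fluorescence of non-expressing cells. Mean ± SEM, n = 10–30.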

BEND3 = assay: Induction of BBB translocation in mouse BEND3 cells measured after 24 hrs by fluorescence analysis; format: functional, cell-based
Procedure, shortened: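 5(6)-Carboxyfluorescein-labeled peptides were applied to a transwell BBB model of bEnd.3 cells. Translocation (%) was measured as fluorescence in the basolateral chamber after 24 h, with a trans-BBB peptide as positive control. Barrier integrity was checked afterward by FD4 dextran permeability. Mean ± SEM, n = 3–6, independent cultures on different days.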

Mus musculus [6] = assay: Analgesic activity in mouse assessed as pain response at 20 mg/kg, iv pretreated with compound for 30 mins followed by THP addition and measured after 60 mins by hot plate test; format: functional, organism-based; conditions: time 90.0 min
Procedure, shortened: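 Mice got peptide or vehicle IV (20 mg/kg) or orally by gavage (5, 10, 20 mg/kg) 30 min before IP THC 10 mg/kg (vehicle 5% ethanol, 5% Cremophor-EL, 90% saline). Latency to jump on a 52 ± 0.5 °C hot plate was read 60 min after THC, with a 240 s cutoff. Mean ± SEM, n = 10–12 (IV) or 5–8 (oral); Fisher LSD.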

[7] = Drug internalization in mouse BEND3 cells by confocal microscopic analysis; format: ADME, cell-based
Procedure, shortened: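 bEnd.3 mouse brain endothelial cells were exposed to 5(6)-carboxyfluorescein-labeled peptides and counterstained with Hoechst 33342 and CellMask Deep Red membrane stain. Imaging used point-scanning confocal microscopy with a 63× oil objective, 405 nm excitation for the stains and 488 nm for the peptide.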

Mus musculus [8] = assay: Protection against THP-induced amnesic effect in mouse assessed as reduction in memory impairment at 20 mg/kg, iv pretreated for 30 mins followed by THP addition; format: functional, organism-based
Procedure, shortened: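 V-maze novel object recognition. Day 1 was 9 min habituation. Day 2 was 9 min training with two identical objects. Peptide was given IV (20 mg/kg) or orally (5, 10, 20 mg/kg) right after training, then IP THC 3 mg/kg or vehicle 30 min later. The 9 min test came 24 h later with one object replaced. Discrimination index = (novel − familiar)/total exploration time; exploration meant the nose oriented within 2 cm of the object. Fisher LSD.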

COc1cccc([C@H](O)C2CCN(CCc3ccc(F)cc3)CC2)c1OC
inactive: inhibition (HEK293T [1]) | inhibition (HEK293T [2]) | inhibition (HEK293T [3]) | inhibition (HEK293T [4])

Cc1c(C(=O)NN2CCCCC2)nn(-c2ccc(Cl)cc2Cl)c1-c1ccc(Cl)cc1
inactive: inhibition (HEK293T [1]) | inhibition (HEK293T [2]) | inhibition (HEK293T [3]) | inhibition (HEK293T [4])

CC[C@H](C)[C@H](NC(=O)[C@@H](NC(=O)[C@@H]1CCCN1C(=O)[C@H](CC(N)=O)NC(=O)[C@@H](NC(=O)[C@@H](NC(=O)[C@H](CO)NC(=O)[C@H](CC(N)=O)NC(=O)[C@H](CC(C)C)NC(=O)[C@H](CC(C)C)NC(=O)[C@H](CS)NC(=O)[C@H](CC(C)C)NC(=O)[C@H](CCSC)NC(=O)[C@H](CO)NC(=O)[C@H](CS)NC(=O)[C@H](Cc1ccccc1)NC(=O)[C@H](C)NC(=O)[C@H](Cc1ccccc1)NC(=O)[C@@H](NC(=O)[C@@H](NC(=O)[C@H](CCCCN)NC(=O)[C@@H](NC(=O)[C@@H](N)CC(C)C)[C@@H](C)CC)[C@@H](C)O)C(C)C)[C@@H](C)O)C(C)C)[C@@H](C)CC)C(=O)N[C@@H](Cc1ccc(O)cc1)C(=O)N[C@@H](C)C(=O)N[C@@H](CC(C)C)C(=O)N[C@@H](CCCNC(=N)N)C(=O)NCC(=O)N[C@@H](CCCNC(=N)N)C(=O)N[C@@H](CCCCN)C(=O)N[C@@H](CCCCN)C(=O)N[C@@H](CCCNC(=N)N)C(=O)N[C@@H](CCCNC(=N)N)C(=O)N[C@@H](CCC(N)=O)C(=O)N[C@@H](CCCNC(=N)N)C(=O)N[C@@H](CCCNC(=N)N)C(=O)N[C@@H](CCCNC(=N)N)C(N)=O (H-LIKTVFAFCSMLCLLNSTVNPIIYALRGRKKRRQRRR-NH2)
inactive: inhibition (HEK293T [1]) | inhibition (HEK293T [5]) | inhibition (HEK293T [2]) | inhibition (HEK293T [4])

CC[C@@H](C)[C@@H](NC(=O)CNC(=O)[C@@H](C)NC(=O)[C@H](Cc1c[nH]c2ccccc12)NC(=O)[C@H](CC(C)C)NC(=O)[C@@H](NC(=O)[C@H](Cc1ccc(O)cc1)NC(=O)[C@H](CCSC)NC(=O)[C@H](Cc1ccc(O)cc1)NC(=O)[C@H](C)NC(=O)[C@H](Cc1ccc(O)cc1)NC(=O)[C@@H](N)C(C)C)[C@@H](C)CC)C(=O)N[C@H](CC(C)C)C(=O)N[C@H](CCCCN)C(=O)N[C@H](CCCNC(=N)N)C(=O)N[C@H](Cc1c[nH]c2ccccc12)C(N)=O (H-VYAYMYILW[dA]G[dI][dL][dK][dR][dW]-NH2)
active: inhibition (HEK293T [1]) | inhibition (HEK293T [2]) | Activity (BEND3) | inhibition (HEK293T [3]) | inhibition (HEK293T [4])

CC[C@H](C)[C@H](NC(=O)[C@H](Cc1ccc(O)cc1)NC(=O)[C@H](CCSC)NC(=O)[C@H](Cc1ccc(O)cc1)NC(=O)[C@H](C)NC(=O)[C@H](Cc1ccc(O)cc1)NC(=O)[C@@H](N)C(C)C)C(=O)N[C@@H](CC(C)C)C(=O)N[C@@H](Cc1c[nH]c2ccccc12)C(=O)N[C@H](CO)C(=O)N[C@H](CCCCN)C(=O)N[C@H](CO)C(=O)N[C@H](CCCCN)C(=O)N[C@H](CO)C(=O)N[C@H](CCCCN)C(N)=O (H-VYAYMYILW[dS][dK][dS][dK][dS][dK]-NH2)
active: inhibition (HEK293T [1]) | inhibition (HEK293T [2]) | Activity (BEND3) | inhibition (HEK293T [3]) | inhibition (HEK293T [4])

CC[C@@H](C)[C@@H](NC(=O)CNC(=O)[C@@H](C)N)C(=O)N[C@H](CC(C)C)C(=O)N[C@H](CCCCN)C(=O)N[C@H](CCCNC(=N)N)C(=O)N[C@H](Cc1c[nH]c2ccccc12)C(=O)N[C@@H](CCCCN)C(=O)N[C@H](C(=O)N[C@@H](CC(C)C)C(=O)N[C@H](C(=O)N[C@@H](CC(C)C)C(=O)N[C@H](C(=O)N[C@@H](CC(C)C)C(=O)N[C@H](C(=O)N[C@H](C(N)=O)C(C)C)C(C)C)[C@@H](C)CC)C(C)C)[C@@H](C)O (H-[dA]G[dI][dL][dK][dR][dW]KTLVLILVV-NH2)
active: inhibition (HEK293T [1]) | inhibition (HEK293T [2]) | Activity (BEND3) | inhibition (HEK293T [3]) | inhibition (HEK293T [4])

CC[C@@H](C)[C@@H](NC(=O)CNC(=O)[C@@H](C)N)C(=O)N[C@H](CC(C)C)C(=O)N[C@H](CCCCN)C(=O)N[C@H](CCCNC(=N)N)C(=O)N[C@H](Cc1c[nH]c2ccccc12)C(=O)N[C@@H](C(=O)N[C@@H](C(=O)N[C@H](CC(C)C)C(=O)N[C@@H](C(=O)N[C@H](CC(C)C)C(=O)N[C@@H](C(=O)N[C@H](CC(C)C)C(=O)N[C@@H](C(=O)N[C@H](CCCCN)C(N)=O)[C@H](C)O)C(C)C)[C@H](C)CC)C(C)C)C(C)C (H-[dA]G[dI][dL][dK][dR][dW][dV][dV][dL][dI][dL][dV][dL][dT][dK]-NH2)
inactive: Activity (Mus musculus [8])
active: Activity (Mus musculus [6]) | inhibition (HEK293T [5]) | Activity (BEND3)
Active: Drug uptake [7]

CC[C@H](C)[C@H](NC(=O)[C@H](CC(C)C)NC(=O)[C@@H](NC(=O)[C@H](CC(C)C)NC(=O)[C@@H](NC(=O)[C@H](CCCCN)NC(=O)[C@@H](CCCCN)NC(=O)[C@@H](CO)NC(=O)[C@@H](CCCCN)NC(=O)[C@@H](CO)NC(=O)[C@@H](CCCCN)NC(=O)[C@H](N)CO)[C@@H](C)O)C(C)C)C(=O)N[C@@H](CC(C)C)C(=O)N[C@H](C(=O)N[C@H](C(N)=O)C(C)C)C(C)C (H-[dS][dK][dS][dK][dS][dK]KTLVLILVV-NH2)
active: inhibition (HEK293T [1]) | inhibition (HEK293T [2]) | Activity (BEND3) | inhibition (HEK293T [3]) | inhibition (HEK293T [4])

H-AGILKRWKTLVLILVV-NH2
active: inhibition (HEK293T [1]) | inhibition (HEK293T [2]) | inhibition (HEK293T [3]) | inhibition (HEK293T [4])

H-ETYLMFWIGVTSVLLLFIVYAYMYILWGRKKRRQRRR-NH2
active: inhibition (HEK293T [1]) | inhibition (HEK293T [5]) | inhibition (HEK293T [2]) | inhibition (HEK293T [4])

H-GRKKRRQRRRKTLVLILVV-NH2
active: inhibition (HEK293T [1]) | inhibition (HEK293T [5]) | inhibition (HEK293T [2]) | inhibition (HEK293T [3]) | inhibition (HEK293T [4])

H-GRKKRRQRRRKTLVLILVVLIICWGPLLAIMVYDVF-NH2
active: inhibition (HEK293T [1]) | inhibition (HEK293T [5]) | inhibition (HEK293T [2]) | inhibition (HEK293T [4])

H-RKRKTLVLILVV-NH2
active: inhibition (HEK293T [1]) | inhibition (HEK293T [2]) | inhibition (HEK293T [3]) | inhibition (HEK293T [4])

H-SKSKSKKTLVLILVV-NH2
active: inhibition (HEK293T [1]) | inhibition (HEK293T [2]) | inhibition (HEK293T [3]) | inhibition (HEK293T [4])

H-VYAYMYILWAGILKRW-NH2
active: inhibition (HEK293T [1]) | inhibition (HEK293T [2]) | inhibition (HEK293T [3]) | inhibition (HEK293T [4])

H-VYAYMYILWGRKKRRQRRR-NH2
active: inhibition (HEK293T [1]) | inhibition (HEK293T [5]) | inhibition (HEK293T [2]) | inhibition (HEK293T [3]) | inhibition (HEK293T [4])

H-VYAYMYILWRKR-NH2
active: inhibition (HEK293T [1]) | inhibition (HEK293T [2]) | inhibition (HEK293T [3]) | inhibition (HEK293T [4])

H-VYAYMYILWSKSKSK-NH2
active: inhibition (HEK293T [1]) | inhibition (HEK293T [2]) | inhibition (HEK293T [3]) | inhibition (HEK293T [4])
